In data set [1] the test system is RAW264.7. As to the kind of experiment: Antiinflammatory activity against IFN-gamma-stimulated mouse RAW264.7 cells assessed as nitrite accumulation after 24 hrs by Griess reagent method. It is filed as functional, cell-based. As to conditions: RAW264.7, 24 h. An outline of the steps: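 RAW 264.7 cells co-treated with graded compound concentrations and interferon-γ (10 ng/mL) for 24 hours; nitric oxide in supernatants measured by Griess reaction. IC50 averaged over three experiments.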
For orientation: The Griess reaction detects nitrite, a stable product of nitric oxide.

Data set [2] deals with T1, Heme oxygenase 1 (Mus musculus) (UniProt P14901).
T1 sequence (whole entry): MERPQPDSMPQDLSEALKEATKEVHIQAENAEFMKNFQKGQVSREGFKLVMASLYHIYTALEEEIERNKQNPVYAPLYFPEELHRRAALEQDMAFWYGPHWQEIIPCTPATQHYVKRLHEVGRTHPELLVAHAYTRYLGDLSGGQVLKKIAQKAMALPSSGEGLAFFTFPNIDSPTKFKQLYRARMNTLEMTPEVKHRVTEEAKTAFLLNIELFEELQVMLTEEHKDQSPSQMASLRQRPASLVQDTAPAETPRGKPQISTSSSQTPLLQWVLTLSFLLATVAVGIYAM
As to the kind of experiment: Induction of HO1 in mouse RAW264.7 cells at 100 nM after 6 hrs by SDS-PAGE. It is filed as cell-based. An outline of the steps: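 RAW 264.7 cells exposed to compounds at 100 nM for 6 hours. Total cell lysates resolved by SDS-PAGE, immunoblotted with HO-1 antibody, ECL detection.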

Data set [3] can be described thus: Stability assessed as compound remaining after 24 hrs in presence of in 10% fetal bovine serum. As to conditions: cattle. It is filed as ADME. Summed up:
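Compound incubated in RAW 264.7 cell growth medium (RPMI with 10% fetal bovine serum) at 37 °C. Percentage of material remaining followed over time up to 24 h.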

The test system of data set [4] is Mus musculus. As to the kind of experiment: Induction of HO1 in CD1 mouse liver at 2 umol, ip after 6 hrs by SDS-PAGE. In kind it is functional, organism-based. An outline of the steps:
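CD-1 mice, 4 per group, given a single 2 µmol i.p. injection. Livers harvested after 6 h and homogenized. Lysates separated by SDS-PAGE, probed with HO-1 antibodies and developed by ECL.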

Data set [5] relates to Liver. As to the kind of experiment: Drug level in CD1 mouse liver at 2 umol, ip after 6 hrs by HPLC/MS. It is filed as ADME, organism-based. As to conditions: in vivo. Summed up:
(§1)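 Female CD-1 mice dosed i.p. with 2 µmol compound in DMSO–cremophor–PBS (1:1:8). Sacrificed 6 hours later; liver, lung, whole blood and plasma collected for compound levels (tissue µmol/kg, blood/plasma µM).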

Data set [6] relates to Lung. As to the kind of experiment: Drug level in CD1 mouse lung at 2 umol, ip after 6 hrs by HPLC/MS. It is filed as ADME, organism-based. As to conditions: in vivo. Summed up:
as §1

The nature of data set [7]: Drug level in CD1 mouse whole blood at 2 umol, ip after 6 hrs by HPLC/MS. It is filed as ADME, organism-based. The conditions noted are these: read-out: Drug uptake. An outline of the steps: as §1
A short description of data set [8]: Drug uptake in CD1 mouse plasma at 2 umol, ip after 6 hrs by HPLC/MS. In kind it is ADME, organism-based. As to conditions: read-out: Drug uptake. An outline of the steps:
as §1

pIC50: −log10 of the molar value. The source made the active and inactive calls. No cut-off for these calls is given here.

For orientation: pIC50 means the IC50 on a negative log10 scale, so that one unit is a factor of ten.

For the compound `C=C(C)[C@@H]1CC[C@]2(C(=O)OC(=O)[C@]34CC[C@@H](C(=C)C)[C@@H]3[C@H]3CC[C@@H]5[C@@]6(C)C=C(C#N)C(=O)C(C)(C)[C@@H]6CC[C@@]5(C)[C@]3(C)CC4)CC[C@]3(C)[C@H](CC[C@@H]4[C@@]5(C)C=C(C#N)C(=O)C(C)(C)[C@@H]5CC[C@]43C)[C@@H]12` [LUPANE ANHYDRIDE], the negative-log IC50 (pIC50) in data set [1] is under 5.00. The result in data set [2] was inactive.
For the compound `C=C(C)[C@@H]1CC[C@]2(C(=O)O)CC[C@]3(C)[C@H](CC[C@@H]4[C@@]5(C)C=C(C#N)C(=O)C(C)(C)[C@@H]5CC[C@]43C)[C@@H]12`, the outcome in data set [2] was Active.
In the case of `CC1(C)CC[C@]2(C(=O)OC(=O)[C@]34CCC(C)(C)C[C@H]3[C@H]3C(=O)C=C5[C@@]6(C)C=C(C#N)C(=O)C(C)(C)[C@@H]6CC[C@@]5(C)[C@]3(C)CC4)CC[C@]3(C)[C@H](C(=O)C=C4[C@@]5(C)C=C(C#N)C(=O)C(C)(C)[C@@H]5CC[C@]43C)[C@@H]2C1`, the pIC50 in data set [1] was 7.83. In addition, the outcome in data set [2] and in data set [4] was Active. In addition, in data set [3], the result was Active. The Drug uptake was 0.045 µmol/kg in data set [5] and 0.031 µmol/kg in data set [6]. Besides, the concentration at 6 h in data set [7] was determined as 52 µM; in data set [8] it was 43 µM.
`CC1(C)CC[C@]2(C(=O)O)CC[C@]3(C)[C@H](C(=O)C=C4[C@@]5(C)C=C(C#N)C(=O)C(C)(C)[C@@H]5CC[C@]43C)[C@@H]2C1` [BARDOXOLONE]: the pIC50 in data set [1] is 7.55. Further, the outcome in data set [2] was Active. Besides, the Drug uptake in data set [5] worked out at 0.041 µmol/kg; in data set [6], 0.018 µmol/kg. In addition, the figures for the concentration at 6 h in data set [7] and in data set [8] were 19 µM and 2 µM, respectively.

The values are drawn from ChEMBL document CHEMBL1156279, “2-Cyano-3,10-dioxooleana-1,9(11)-dien-28-oic acid anhydride. A novel and highly potent anti-inflammatory and cytoprotective agent” (Bioorg Med Chem Lett, 2010).
